Platelet DG rel – inhibitors of platelet dense granule secretion, primary screen, cell-based, MLPCN, human platelets; human platelet-rich plasma, SFLLRN dense granule ATP release, luminescence; hit rate 0.22% among 300,000; AID 1663, 2009; inhibition, %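 (compounds screened at 7.5 µM in platelet-rich plasma)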;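 active = mean replicate score, as percent of positive control, at or above 50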
SENP8 block-1 – SENP8 protease inhibitors, primary screen, biochemical, luminescence; Sentrin-specific protease 8 (Homo sapiens), Q96LD8; purified SENP8, Z-RLRGG-aminoluciferin cleavage; inhibition, % at 10 µM; hit rate 1.2% among 330,000; AID 2540, 2010; in the data active = inhibition above about 50%
Target sequence (Q96LD8 whole entry, looked up): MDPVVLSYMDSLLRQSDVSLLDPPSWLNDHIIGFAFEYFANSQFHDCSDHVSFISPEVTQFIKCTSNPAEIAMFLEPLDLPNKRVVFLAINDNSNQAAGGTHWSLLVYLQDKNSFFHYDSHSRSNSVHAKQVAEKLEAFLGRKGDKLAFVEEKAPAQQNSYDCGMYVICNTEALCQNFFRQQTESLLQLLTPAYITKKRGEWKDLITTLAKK
SENP7 inh – SENP7 protease inhibitors, primary screen, biochemical, luminescence, uHTS | recombinant SENP7, Z-RLRGG-aminoluciferin luminescence, 40 min | AID 434973, 2010 | inhibition, % at 5 µM | hit rate 1.5% among 330,000;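 active = inhibition above about 50% at the single test dose, limit read from the data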;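 note: plate controls were DMSO with enzyme for no effect and no enzyme buffer wells for full effect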
SENP1 inh – human SENP1 catalytic domain inhibitors, primary screen, biochemical, FRET, uHTS; inhibition, % at 10 µM; AID 624204, 2012; Sentrin-specific protease 1 (Homo sapiens), Q9P0U3; recombinant SENP1 catalytic domain, CyPet-SUMO1-YPet FRET cleavage; hit rate 0.21% among 360,000;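 active = inhibition at least 30% at 10 µM, raw YFP signal under a set limit, fluorescence ratio 0.5 to 1.5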;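 note: 0% = enzyme with DMSO and 100% = no enzyme wells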
Target sequence (Q9P0U3 419-644 limits assumed): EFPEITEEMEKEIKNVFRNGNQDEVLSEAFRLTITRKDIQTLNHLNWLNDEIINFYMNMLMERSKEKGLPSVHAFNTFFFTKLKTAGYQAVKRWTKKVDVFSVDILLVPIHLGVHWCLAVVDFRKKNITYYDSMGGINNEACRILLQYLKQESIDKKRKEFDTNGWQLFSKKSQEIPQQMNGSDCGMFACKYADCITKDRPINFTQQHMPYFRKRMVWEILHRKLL
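Material: hSENP1 catalytic domain, recombinant; medium: Tris pH 8 with BME, BSA, NP40 and catalase; compound: single concentration of 10 µM compound, 0.5% DMSO final; technique: FRET read of cyan and yellow fluorescence; timing: 50 min enzyme reaction, room temperature, light-protected; reagent: SFCypet-SUMO1-SFYpet substrate at 25 nM; control set: no-enzyme low, enzyme-DMSO high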
SENP8 block-2 – human SENP8 protease inhibitors, primary screen, biochemical, fluorescence, Nedd8 protein substrate, uHTS; Sentrin-specific protease 8 (Homo sapiens), Q96LD8; recombinant SENP8; inhibition, % at 20 µM; hit rate 0.64% among 360,000; in the data active = inhibition mostly above about 40%, no sharp cut-off; inactive = mostly below about 27%
SENP6 inh – SENP6 protease inhibitors, primary screen, biochemical, luminescence, uHTS | AID 2599, 2010 | Recombinant SENP6 catalytic domain, aminoluciferin luminescence | hit rate 1.8% among 330,000 | inhibition, % at 10 µM;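 active = inhibition above about 50% at the single tested dose, limit read from the data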;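 note: plate controls were DMSO wells with enzyme for no effect and DMSO wells lacking enzyme for full effect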
SENP8 confirm – SENP8 protease inhibitors, retest, confirmation, biochemical, luminescence, single concentration; shares compounds with SENP7 inh; Recombinant SENP8, Z-RLRGG-aminoluciferin luminescence, 60 min; AID 488912, 2010; hit rate 40% among 6,200; inhibition, % at 12.5 µM;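 active = mean inhibition across replicates above about 50%, limit read from the data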
SENP6 conf – SENP6 protease inhibitors, confirmation, biochemical, luminescence, single concentration. shares compounds with SENP7 inh. recombinant SENP6, Z-RLRGG-aminoluciferin luminescence. inhibition, % at 12.5 µM. hit rate 58% among 6,200. AID 488915, 2010
SENP7 conf – SENP7 protease inhibitors, retest, confirmation, biochemical, luminescence, single concentration | shares compounds with SENP7 inh | recombinant SENP7, Z-RLRGG-aminoluciferin luminescence, 40 min | inhibition, % at 12.5 µM | hit rate 69% among 6,200
Casp3 SENP sel – caspase-3 protease inhibitors, confirmation, selectivity assay for SENP inhibitor project, biochemical, single concentration | shares compounds with SENP7 inh | purified caspase-3, Z-DEVD-aminoluciferin luminescence, 60 min | inhibition, % at 12.5 µM | hit rate 60% among 6,200 | AID 488918, 2010;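 active = mean inhibition above about 50%, limit read from the data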;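 note: plate controls were enzyme with DMSO for no effect and wells without caspase-3 for full effect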
Target sequence (P42574 28-227 limits assumed): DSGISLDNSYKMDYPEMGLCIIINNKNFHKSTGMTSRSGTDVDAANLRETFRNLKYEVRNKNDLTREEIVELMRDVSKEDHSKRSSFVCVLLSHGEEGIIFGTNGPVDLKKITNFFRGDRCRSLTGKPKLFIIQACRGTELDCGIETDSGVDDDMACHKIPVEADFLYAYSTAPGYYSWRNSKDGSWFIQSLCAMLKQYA
SENP luc ctr – counter-screen for SENP inhibitors: luminescence interference | shares compounds with SENP7 inh | Pre-incubated SENP8/Z-RLRGG-aminoluciferin, luciferase luminescence interference | inhibition, % at 12.5 µM | hit rate 39% among 6,200;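 active = mean inhibition above about 50% when retested at one dose, limit read from the data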;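 note: plate controls were DMSO wells with completed reaction for no effect and substrate without enzyme for full effect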
Starred values were filed as active, the others as inactive; i = inactive; . = no result shown. Most compounds without a hit are left out; they make up all but 2.6% or so of the library.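 Rule for the calls, unless noted: active = mean inhibition above about 50% in the one-dose retest (limit read from the data); inactive = the rest.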

SMILES | Platelet DG rel | SENP8 block-1 | SENP7 inh | SENP1 inh | SENP8 block-2 | SENP6 inh | SENP8 confirm | SENP6 conf | SENP7 conf | Casp3 SENP sel | SENP luc ctr
COc1ccc(N2CCN(S(=O)(=O)CCNC(=O)c3cc(=O)c4ccccc4o3)CC2)cc1 | -4 | -6 | 5 | 1 | 11 | 1 | . | . | . | . | .
O=C(O)c1c2c(nc3ccccc13)/C(=C/c1ccc(O)cc1)CC2 | -8 | 76* | 71* | -26 | -398 | 77* | 91* | 88* | 98* | 93* | 63*
COc1cccc(C(=O)Nc2cccc(SC)c2)c1 | -2 | 55* | 75* | 2 | 12 | 79* | 72* | 72* | 90* | 65* | 70*
O=c1[nH]nc(-c2ccc[nH]2)[nH]1 | . | . | . | 3 | 10 | . | . | . | . | . | .
COC/C=C/C1=CC2=CC(=O)C(C)(OC(=O)c3cnc4ccccc4n3)C(=O)C2=CO1 (centres undefined) | 4 | 2 | 4 | . | . | -7 | . | . | . | . | .
CCCCNc1nc(N)nc(-c2cc(Cl)ccc2O)n1 | 8 | 41 | 54* | -19 | -432 | 70* | -10 | 56* | 86* | 26 | 6
CN1CCSc2ccc(C(=O)Nc3cc(F)ccc3F)cc21 | 0 | 76* | 89* | -60 | -421 | 88* | 86* | 86* | 96* | 79* | 25
CC(=O)Nc1ccc(S(=O)(=O)NC2=C(N3CCN(c4ccc(F)cc4)CC3)C(=O)c3ccccc3C2=O)cc1 | -25 | 29 | 44 | -1 | 78* | 63* | 31 | 56* | 19 | 53* | -1
Cc1cccc(C(=O)O/N=C/c2ccc(Br)cc2)c1 | 1 | 61* | 62* | 2 | 6 | 68* | 50 | 74* | 88* | 61* | 34
O=C(N/N=C\c1ccc2c(c1)OCO2)c1ccco1 | 21 | 64* | 72* | -1 | -41 | 69* | 68* | 67* | 91* | 90* | 68*
O=C(CSc1nnc(-c2ccccn2)o1)Nc1ccccc1Cl | 2 | 3 | 1 | 3 | 6 | 9 | . | . | . | . | .
Cc1ccc(/C=C/c2nc3ccccc3c(=O)[nH]2)cc1 | 45 | 86* | 98* | -8 | -152 | 90* | 48 | 55* | 43 | 38 | 8
Cc1nn(CC(=O)Nc2nnc(C(C)C)s2)c(=O)c2ccccc12 | 6 | 2 | 7 | 1 | 17 | 7 | . | . | . | . | .
CC12CCC(C(=O)NCCCN3CCOCC3)(C(Br)C1=O)C2(C)C (centres undefined) | -5 | -7 | -5 | 1 | 13 | -32 | . | . | . | . | .
N#CCSc1nnc2sc3ccccc3n12 | 20 | -2 | 87* | 1 | 7 | -14 | 9 | 9 | -9 | -3 | 0
FC(F)(F)c1ccccc1Cc1c(-c2ccccc2)nc2ccc(Br)cn12 | . | . | . | 20 | -8 | . | . | . | . | . | .
COc1cc(/C=C2/C(=N)N3C(SC)=NSC3=NC2=O)ccc1OC(=O)c1ccco1 | 0 | 64* | 8 | -80 | 8 | 53* | 75* | 73* | 92* | 68* | 13
CCCN(Cc1nnc(-c2cccs2)o1)C(=O)CN1C(=O)NC2(CCCCC2)C1=O | . | -9 | 6 | -1 | 6 | -5 | . | . | . | . | .
Cc1cc(O)c(C(C)C)cc1N=Cc1ccc(N(C)C)cc1 | . | . | . | 2 | 38 | . | . | . | . | . | .
Cc1cccc(N(C)S(=O)(=O)c2csc(C(N)=O)c2)c1 | -2 | -13 | -1 | 0 | 2 | -33 | . | . | . | . | .
CC(=O)c1ccc(N(CC(=O)NCCc2ccccc2)C(=O)c2csnn2)cc1 | -1 | -2 | 8 | 3 | 11 | 8 | . | . | . | . | .
O=C(Nc1ccc(-c2nc3ccccc3[nH]2)cc1)c1ccco1 | 0 | 84* | 86* | 0 | -69 | 91* | 87* | 87* | 96* | 88* | 65*
Cc1nc(Nc2nc3ccccc3o2)nc2c1CCC2 | 17 | 39 | 72* | 1 | 13 | 77* | 33 | 60* | 86* | 75* | 8
O=C(Nc1cc(Cl)ccc1Cl)c1ccco1 | 2 | -1 | 1 | 0 | 25 | -11 | . | . | . | . | .
COc1ccc(C2=C(N)c3ccccc3C2=O)cc1 | 0 | 37 | -26 | 3 | 23 | 54* | 52* | 49 | 83* | 73* | 8
SMILES | Platelet DG rel | SENP8 block-1 | SENP7 inh | SENP1 inh | SENP8 block-2 | SENP6 inh | SENP8 confirm | SENP6 conf | SENP7 conf | Casp3 SENP sel | SENP luc ctr
O=C(NCc1ccco1)c1cc([N+](=O)[O-])ccc1N1CCOCC1 | -3 | -1 | -12 | 2 | 18 | 95* | -6 | -5 | -5 | -5 | -5
CS(=O)c1ccccc1-c1nc(-c2ccc(Cl)cc2)no1 (centres undefined) | 1 | 2 | -2 | 3 | 10 | -5 | . | . | . | . | .
Cc1cccc(C(=O)Nc2sc3c(c2C#N)CCCCC3)c1 | 8 | 33 | 77* | -6 | -24 | 16 | 30 | 21 | 16 | 31 | -2
COc1cccc(Nc2nc(-c3sc(NC(=O)c4ccccc4)nc3C)cs2)c1 | 2 | 35 | 40 | -19 | -88 | 59* | 12 | 11 | 20 | 37 | 12
O=C(NN/C(=N/S(=O)(=O)c1ccc(Cl)cc1)c1ccccc1)c1cccc(Cl)c1 | -33 | 71* | 85* | 2 | 20 | 86* | 51* | 64* | 87* | 63* | 38
CCCc1cc(C(=O)Nc2ccccc2SC)no1 | -2 | 1 | 3 | 4 | 10 | 22 | . | . | . | . | .
COc1ccccc1C(=O)N=c1sc2c(C)ccc(OC)c2n1C | 3 | 44 | 48 | -13 | -454 | 58* | 19 | 18 | 26 | 53* | 14
